ChEMBL document CHEMBL4627246, “Pyroglutamide-Based P2X7 Receptor Antagonists Targeting Inflammatory Bowel Disease” (J Med Chem, 2020)
Active and inactive are the calls of the source. The rule behind the calls is not given here.

Legend:
[1] = target: T1, P2X purinoceptor 7 (Homo sapiens) (UniProt Q99572); experiment: Antagonist activity at P2X7R in human THP1 cells assessed as inhibition of LPS and BzATP-induced mature form of IL-1beta expression in whole cell extract at 10^-6 mol/L pretreated with compound followed by LPS/BzATP addition and measured after 2 to 6 hrs by Western blot analysis; type: cell-based; conditions: THP-1
T1 sequence (whole entry): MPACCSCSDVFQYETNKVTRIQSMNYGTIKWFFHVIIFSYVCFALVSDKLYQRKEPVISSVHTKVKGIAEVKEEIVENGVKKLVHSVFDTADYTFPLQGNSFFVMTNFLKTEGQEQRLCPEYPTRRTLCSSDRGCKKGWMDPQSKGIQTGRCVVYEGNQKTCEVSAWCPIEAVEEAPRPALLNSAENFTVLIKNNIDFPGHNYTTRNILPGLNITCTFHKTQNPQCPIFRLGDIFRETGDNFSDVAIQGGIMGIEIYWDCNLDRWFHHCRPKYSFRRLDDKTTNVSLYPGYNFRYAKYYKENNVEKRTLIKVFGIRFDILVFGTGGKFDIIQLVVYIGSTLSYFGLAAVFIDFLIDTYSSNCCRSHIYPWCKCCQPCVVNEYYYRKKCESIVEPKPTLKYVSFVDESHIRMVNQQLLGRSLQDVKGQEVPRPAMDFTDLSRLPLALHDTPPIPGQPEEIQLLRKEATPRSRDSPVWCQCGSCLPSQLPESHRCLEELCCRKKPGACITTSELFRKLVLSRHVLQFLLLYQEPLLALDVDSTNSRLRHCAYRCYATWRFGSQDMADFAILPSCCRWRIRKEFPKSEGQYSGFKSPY

[2] = target: T1, P2X purinoceptor 7 (Homo sapiens); experiment: Antagonist activity at P2X7R in human THP1 cells assessed as inhibition of LPS and BzATP-induced IL-1beta expression by measuring increase in proIL-1beta expression in cell supernatant extract at 10^-6 mol/L pretreated with compound followed by LPS/BzATP addition and measured after 6 hrs by Western blot analysis; type: cell-based; conditions: THP-1
[3] = target: T1, P2X purinoceptor 7 (Homo sapiens); experiment: Antagonist activity at P2X7R in human THP1 cells assessed as inhibition of LPS and BzATP-induced mature form of IL-1beta expression in cells supernatant at 10^-6 mol/L pretreated with compound followed by LPS/BzATP addition and measured after 2 to 6 hrs by Western blot analysis; type: cell-based; conditions: THP-1
[4] = target: T1, P2X purinoceptor 7 (Homo sapiens); experiment: Antagonist activity at P2X7R in human THP1 cells assessed as inhibition of LPS and BzATP-induced ROS production at 10^-6mol/L pretreated with compound followed by LPS/BzATP addition and measured after 6 hrs by kinetic chemiluminescence based fluorometric analysis; type: cell-based; conditions: THP-1
Method in brief: (§1)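 Differentiated THP-1 macrophages (10^5 cells, RPMI 1640 + 10% FBS) pretreated with antagonist at 10^-6 mol/L before LPS (10 μmol/L) and BzATP (70 μmol/L), 37 °C, 5% CO2; ROS detected as luminol (50 μM)/horseradish peroxidase (50 μg/mL) chemiluminescence on a fluorometer; H2O2 without cells as positive control.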

[5] = target: T1, P2X purinoceptor 7 (Homo sapiens); experiment: Antagonist activity at P2X7R in human THP1 cells assessed as inhibition of LPS and BzATP-induced cell death at 10^-6 mol/L pretreated with compound followed by LPS/BzATP addition and measured after 4 hrs by sytox green dye based flow cytometry; conditions: THP-1
[6] = target: T1, P2X purinoceptor 7 (Homo sapiens); experiment: Antagonist activity at P2X7R in human THP1 cells assessed as inhibition of LPS and BzATP-induced cell death at 10^-6 mol/L pretreated with compound followed by LPS/BzATP addition and measured after 6 hrs by sytox green dye based flow cytometry; conditions: THP-1
[7] = target: T1, P2X purinoceptor 7 (Homo sapiens); experiment: Antagonist activity at P2X7R in human THP1 cells assessed as inhibition of LPS and BzATP-induced ROS production at 10^-6mol/L pretreated with compound followed by LPS/BzATP addition and measured after 4 hrs by kinetic chemiluminescence based fluorometric analysis; type: cell-based; conditions: THP-1; method in brief: as §1
Mus musculus [8] = experiment: Antiinflammatory activity against DSS-induced colitis C57BL/6J mouse model assessed as decrease in inflammation level in colon at 2.5 mg/kg, ip administered daily and measured after day 14 by hematoxylin and eosin staining based microscopic analysis; type: functional; conditions: 336 h
Method in brief: (§2)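 DSS colitis in WT mice: 3.8% DSS in drinking water days 1–5, then tap water for 10 days; compound 2.5 mg/kg given i.p. daily in 10% DMSO/PBS; cohorts of 10 mice per group, placebo as comparator; weight loss and clinical disease score tracked; colon sections at day 14 stained with H&E and histologically scored; data as mean ± SEM.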

[9] = Drug metabolism in human liver microsomes assessed as metabolite N-[(2,4-dichlorophenyl)methyl]-5-oxo-pyrrolidine-2-carboxamide formation at 0.2 mg/ml incubated for 60 mins by UPLC-MS/MS analysis; type: ADME, Microsome; conditions: 1 h
Method in brief: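 Human liver microsomes (2 mg protein/mL) pre-activated with alamethicin in 0.1 M Tris-HCl/10 mM MgCl₂ pH 7.4, added to dried residue of 0.2 mg/mL compound solution; cofactors UDPGA 5 mM, NADPH 1.3 mM, G6P 3.3 mM, G6PD 0.5 U/mL. 37 °C, 60 min; stopped with methanol plus internal standards. Supernatant analysed by online-extraction UPLC on C18 with Q-TOF MS, ESI+.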

Mus musculus [10] = experiment: Antiinflammatory activity against DSS-induced colitis C57BL/6J mouse model assessed as reduction in DAI score at 2.5 mg/kg, ip administered daily and measured for 15 days; type: functional; conditions: 360 h; method in brief: as §2
Mus musculus [11] = experiment: Antiinflammatory activity against DSS-induced colitis C57BL/6J mouse model assessed as reduction in rectal bleeding at 2.5 mg/kg, ip administered daily and measured for 15 days; type: functional, organism-based; method in brief: as §2
Mus musculus [12] = experiment: Antiinflammatory activity against DSS-induced colitis C57BL/6J mouse model assessed as reduction in diarrhea at 2.5 mg/kg, ip administered daily and measured for 15 days; type: functional, organism-based; method in brief: as §2
Mus musculus [13] = experiment: Antiinflammatory activity against DSS-induced colitis C57BL/6J mouse model assessed as areas of normal colonic mucosa with straight and larger crypts on muscularis mucosa at 2.5 mg/kg, ip administered daily and measured after day 14 by hematoxylin and eosin staining based microscopic analysis; type: functional, organism-based; method in brief: as §2
Mus musculus [14] = experiment: Antiinflammatory activity against DSS-induced colitis C57BL/6J mouse model assessed as body weight loss at 2.5 mg/kg, ip administered daily and measured for 15 days relative to placebo-treated control; type: functional; method in brief: as §2

SMILES | inhibition [1] | inhibition [2] | inhibition [3] | inhibition [4] | inhibition [5] | inhibition [6] | inhibition [7] | inhibition in vivo at 2.5 mg/kg (Mus musculus [8]) | Drug metabolism [9] | inhibition in vivo at 2.5 mg/kg (Mus musculus [10]) | Activity (Mus musculus [11]) | Activity (Mus musculus [12]) | Activity (Mus musculus [13]) | Activity (Mus musculus [14])
O=C(NCc1ccc(Cl)cc1Cl)[C@@H]1CCC(=O)N1c1ccsc1 | Active | Active | Active | inactive | Active | inactive | Active |  |  |  |  |  |  | 
O=C(NCc1ccc(Cl)cc1Cl)[C@@H]1CCC(=O)N1c1cccs1 | Active | Active | Active | inactive | Active | inactive | Active | 42 to 50% | Metabolite_Detected | 31% | Active | Active | Active | 50%
